HIF activator – HIF pathway transcriptional activators, primary screen, cell-based, U2OS HRE-luciferase, luminescence; activation, % at 7.5 µM (by protocol); U2OS HRE-luciferase reporter; normalized: DMSO 0%, desferrioxamine 100%; AID 1910, 2009; hit rate 0.32% among 300,000;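 active = mean activation of at least 10% of the iron chelator positive control signal, with at least half of replicates also reaching 10%; inconclusive = mean and replicate majority disagree about reaching 10%; inactive = mean and most replicates under 10%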
CSC inhib – cancer stem cell viability inhibitors, primary screen, luminescence; hit rate 1.1% among 300,000; inhibition, % at 7.5 µM; cancer stem cell-like cells viability; in the data active = inhibition above about 75%; inconclusive = no clear call, values can overlap the other calls; tested in HMLE shEcad cells
SKKanGAS inh – S. pyogenes SKKanGAS growth inhibitors in kanamycin, primary screen, streptokinase expression inhibitor project, SKKanGAS strain, BacTiter-Glo luminescence; 6 h; inhibition, % at 7.5 µM; hit rate 1.3% among 300,000; AID 1662, 2009;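 active = mean replicate score, as percent of positive control median, at least 50; inconclusive = mean below 50 but one replicate at or above 50; inactive = mean and every replicate below 50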;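 also: strain carries kanamycin resistance gene driven by streptokinase promoter and grows in 40 µg/ml kanamycin; loss of luminescence reflects streptokinase promoter inhibition or plain growth inhibition; 0% = median of DMSO wells and 100% = positive control at its reference dose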
Beta cell apopt – inhibitors of cytokine-induced beta cell apoptosis, primary screen, luminescence; AID 435005, 2010; INS-1E cytokine-induced death, ATP luminescence, 48 h; percent of positive-control rescue, neutral wells zero; hit rate 0.8% among 300,000; protection from apoptosis, % (no concentration beside the values);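 active = Every replicate reaches about 75%, or at least half do and their mean reaches it too, limit read from the data; inconclusive = At least half of replicates reach the limit but their mean does not; inactive = Under half of replicates reach the limit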;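 also: 0% = cytokine-treated negative control wells and 100% = positive control rescue; higher means more ATP so stronger rescue from cytokine killing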
PfHsp90 set2 – growth inhibition of PfHsp90-expressing yeast, primary screen, antimalarial PfHsp90 inhibitor project, S. cerevisiae, BacTiter-Glo luminescence, single point, set 2 | BacTiter-Glo ATP, 48 h; yeast lacking PDR1 and PDR3 efflux regulators | inhibition, % at 9.4 µM | hit rate 0.32% among 310,000;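 active = every replicate shows inhibition above about 80%, whatever the replicate mean, limit read from the data; inconclusive = mean inhibition reaches the set limit but some replicate falls short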;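 also: 0% = DMSO neutral controls and 100% = 20 µM radicicol positive controls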
T cruzi repl – inhibitors of intracellular T. cruzi growth, primary screen, luminescence, NIH3T3 host cells. AID 1885, 2009. hit rate 1.4% among 300,000. T. cruzi beta-gal in NIH3T3, 90 h. inhibition, % (test concentration not listed);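 active = mean inhibition across valid replicates above about 55%, limit read from the data; inconclusive = mean below that limit but half or more replicates reach it; inactive = mean below it, under half of replicates reach it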;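 also: signal also drops with host cell toxicity which is not excluded here; 0% = plate median of DMSO wells and 100% = zero luminescence signal; higher percent means less beta-gal luminescence so fewer parasites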
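System: NIH/3T3 fibroblasts plus reporter T. cruzi. Medium: DMEM plus 2% FBS. Probe or stimulus: 5000 reporter trypomastigotes per well. Compound: single 50 nL compound addition per well in DMSO. Incubation: co-culture of at least 90 h after 3 h attachment. Detection: GalScreen β-gal luminescence, detergent lysis, 60 min. Evaluation: parasite load inhibition, %.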
Active calls of the source: *; ? = inconclusive; / = no result shown. The list is not random: actives were taken first. Their share in the collection is about 3.6%.

SMILES	HIF activator	CSC inhib	SKKanGAS inh	Beta cell apopt	PfHsp90 set2	T cruzi repl
CCN1C[C@@H]2[C@@H]3C(=O)N(C)C(=O)[C@@H]3[C@](C)(C1=O)N2C(=O)c1ccc(Br)cc1	/	/	/	/	-15.7	/
CC(NC(=O)c1cc(COc2ccc3ncccc3c2)on1)c1ccc(F)cc1 (stereo not drawn)	0.3	55.6	2.5	105.0*	6.3	18.4
O=[N+]([O-])c1cccnc1N1CCCCC1	-0.5	-15.8	-0.6	-0.5	11.3	-16.0
CN(Cc1cccs1)C(=O)c1ccc(Cl)c(S(=O)(=O)N2CCCCCC2)c1	/	-12.3	/	-14.5	4.6	/
COc1ccc(C(=O)c2c(C)c3ccccc3n2CC(O)CNC(C)C)cc1 (stereo not drawn)	-0.5	-8.5	-12.3	101.9*	-2.2	42.1
COc1cc(OC)c(/C=N/NC(=O)COc2cccc3cccnc23)c(OC)c1	-0.1	-4.8	-1.8	-0.1	-4.4	-6.6
COc1cccc(/C=N/Nc2cc(N3CCOCC3)ncn2)c1O	0.0	66.3	98.9*	88.4*	-2.9	-8.5
O=[N+]([O-])/C(C(Cl)=C(Cl)Cl)=C(/Sc1ccccc1)N1CCCCC1	-0.3	1.1	5.5	-7.8	-0.7	-50.2
Brc1cc2c(cc1/C=N/Nc1nc(N3CCCC3)nc(N3CCOCC3)n1)OCO2	0.4	-3.1	3.4	6.2	/	15.2
O=[N+]([O-])c1cccc(C=NN=C2c3ccccc3-c3ccccc32)c1	/	/	/	/	-0.1	/
COc1ccc(-c2nc(CS(=O)CC(=O)N3CCN(C)CC3)c(C)o2)cc1 (stereo not drawn)	0.2	-7.7	0.6	-0.5	2.4	-13.9
CS(=O)c1nc(-c2ccc(Br)cc2)cc(-c2ccccc2)c1C#N (stereo not drawn)	-4.3	75.1*	-0.7	11.7	0.4	14.7
N#CSCC(=O)c1cccc2ccccc12	/	27.0	/	-16.8	97.3*	/
CN1OC[C@@H]2CN(C(=O)CCc3ccccc3)[C@H](c3cccc(N4CCOCC4)c3)C[C@@H]21	/	/	/	/	-0.4	/
Cc1c(CCOC(=O)c2ccccc2)sc[n+]1CC(=O)c1ccc(Br)cc1	0.3	/	1.4	5.8	7.6	-1.5
CCc1ccc(C2C(C#N)=C(N)C(C#N)(C#N)C3=CCC(C(C)(C)C)CC32)cc1 (stereo not drawn)	0.2	14.1	84.5*	3.8	13.0	49.7
Cc1cccc(/C=N/NC(=O)c2ccccc2OCc2cccc(Br)c2)n1	-0.8	/	60.9*	17.5	12.2	24.0
C=C(C)COc1ccc(-c2[nH]ncc2-c2ccccc2OC)c(O)c1	-0.3	1.3	12.8	0.0	-43.6	-3.0
C/C=C/c1ccc(OCC(O)CNCCc2ccc(OC)cc2)c(OC)c1 (stereo not drawn)	-0.8	6.2	3.0	7.2	7.6	26.3
CCOC(=O)c1sc2ncnc(NCC(c3cccs3)N(C)C)c2c1C (stereo not drawn)	0.9	60.3	53.4*	3.0	1.6	42.5
COc1ccc(NC(C)=O)c(C)c1	0.0	-12.0	4.3	-6.4	1.1	-3.9
CC(NC(N)=O)C(=O)Nc1ccc(Cl)c(S(=O)(=O)Nc2ccc(Cl)cc2)c1 (stereo not drawn)	-0.6	-5.3	1.9	2.5	5.2	7.3
O=C(O)CCC(=O)N1N=C(c2ccccc2)CC1c1ccc2c(c1)OCO2 (stereo not drawn)	-1.0	-8.2	1.3	-5.8	-5.6	-14.2
O=C(c1cc(-c2cccs2)nc2ccccc12)N1CCN(CCO)CC1	/	/	/	/	-0.1	/
Cc1ccc(Cn2ccc(=O)c(OCc3c(Cl)cccc3Cl)c2C)cc1	-0.3	65.2	69.8*	26.0	4.1	16.4
SMILES	HIF activator	CSC inhib	SKKanGAS inh	Beta cell apopt	PfHsp90 set2	T cruzi repl
Cc1ccc(N(C(=O)CCl)C(C(=O)NC2CCCCC2)c2cccnc2)cc1C (stereo not drawn)	-0.4	88.3*	-2.9	1.1	/	24.9
CC[C@@]1(C(=O)OC)N[C@H](CN(C)C(=O)Nc2ccccc2)[C@@H]2C(=O)N(Cc3ccccc3)C(=O)[C@@H]21	/	/	/	/	5.0	/
Cc1ccc(S(=O)(=O)N(CC(=O)Nc2ccc(C)cc2C)C(=O)N2CCN(C)CC2)cc1	-0.3	/	17.6	-5.6	4.2	-18.9
Cc1cc(C(=O)NC2CCCc3c2cnn3-c2ccc(C)c(C)c2)no1 (stereo not drawn)	0.3	5.9	1.4	6.4	-6.9	-5.5
Cc1cccc(NC(=O)NNC(=O)c2cc(-c3ccccc3Cl)nc3ccccc23)c1	-0.3	22.0	12.1	0.4	12.4	/
CC(C)c1cc(-c2cc(C(=O)NCc3ccccc3)on2)nc(NCC2CC2)n1	-0.2	14.8	28.0	3.8	-31.3	42.1
CCOc1cc(/C=C2/SC(=S)N(Cc3ccccc3)C2=O)ccc1O	0.7	76.3*	23.8	0.1	6.9	-3.3
COc1ccc(NC(C)C(=O)N/N=C/c2c(O)ccc3ccccc23)cc1 (stereo not drawn)	-1.6	6.7	96.8*	64.5	15.4	-4.8
O=S(=O)(c1ccc(C(F)(F)F)cc1)N1CCN(CCc2ccccc2)CC1	-0.7	-6.5	-7.7	3.4	11.7	38.8
Cc1ccc(-c2cc(C(=O)N3CCN(c4ccccc4O)CC3)c3ccccc3n2)cc1	2.3	22.0	53.6*	6.3	-29.4	25.2
C=CC(C)(C)c1c2occc2c(O)c2ccc(=O)oc12	/	/	/	/	13.8	/
O=C1NC(=O)/C(=C/c2ccccc2Oc2ccc(Cl)cc2)S1	-0.1	8.1	57.1*	6.0	-16.1	-3.2
O=C(Nc1cccc(Cl)c1)C1=Cc2cc(Cl)ccc2OC1	-0.2	6.0	31.8	-2.4	-18.7	-0.2
CCOC(=O)c1c(NC(=O)CSc2nnnn2-c2ccccc2)sc2c1CC(C)(C)NC2(C)C	0.3	39.4	3.2	-0.8	7.4	73.5*
Brc1ccc2c(c1)OCCOCCOc1cc(Br)ccc1OCCOCCOCCO2	/	6.3	0.8	19.2	10.4	64.9*
O=C(N/N=C/c1ccc[nH]1)c1ccc(COc2cccc3cccnc23)cc1	-2.8	99.8*	18.3	99.7*	/	16.5
Cc1nc(NC(=O)c2ccc(Cl)cc2)sc1Cc1ccc2c(c1)OCO2	2.1	78.9*	21.9	22.7	-7.2	-16.7
Cc1ccc(Cl)cc1NC1=C/C(=N\S(=O)(=O)c2cccs2)c2ccccc2C1=O	-2.8	101.4*	95.0*	110.9*	11.2	60.6*
CCC(=O)NC(=S)Nc1cccc(Cl)c1N1CCCCC1	-0.7	85.4*	0.9	7.2	-16.0	9.0
COc1ccccc1-c1cc(=O)c2c(O)ccc([N+](=O)[O-])c2o1	-0.5	-9.9	69.8*	0.6	34.9	-5.6
CSCCC(NC(=O)c1cccc(C)c1)C(=O)OCN1C(=O)c2ccccc2C1=O (stereo not drawn)	0.3	-8.7	7.8	-3.3	/	-20.5
CCN1CCN(c2ccc(S(=O)(=O)N3CCCCC3)cc2NC(=O)Cc2ccccc2)CC1	0.2	-9.3	-14.2	-4.4	-12.4	45.3

Bioassay records: PubChem BioAssay, Broad Institute
